Experimental data: ChEMBL document CHEMBL1671867, “Novel polymyxin derivatives carrying only three positive charges are effective antibacterial agents” (Antimicrob Agents Chemother, 2008)
In brackets after ≈: the same amount, converted by molar mass.

Assays:
Escherichia coli [1] = test: Antibacterial activity against 5 x 10^5 CFU/ml Escherichia coli ATCC […] by Etest method in presence of […] NAB739; assay type: functional
Escherichia coli [2] = test: Antibacterial activity against Escherichia coli ATCC 25992 in presence of NAB7061; assay type: functional
Acinetobacter baumannii [3] = test: Antibacterial activity against Acinetobacter baumannii F264 by Etest method in presence of 1 ug/ml NAB739; assay type: functional
Acinetobacter baumannii [4] = test: Antibacterial activity against Acinetobacter baumannii ATCC 19606 by Etest method in presence of NAB739; assay type: functional
Acinetobacter baumannii [5] = test: Antibacterial activity against Acinetobacter baumannii ATCC 19606 by Etest method in presence of 0.5 ug/ml NAB739; assay type: functional
Escherichia coli [6] = test: Antibacterial activity against 5 x 10^5 CFU/ml Escherichia coli ATCC […] by Etest method by Etest in presence of 4 ug/ml NAB7061; assay type: functional
How it was run: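 Antibiotic MICs were read from E-strips on Mueller-Hinton agar containing the peptide at 1 to 16 μg/ml in twofold steps, or at a single 4 μg/ml, and on agar without peptide. The inoculum was prepared per the strip maker's instructions and matched CLSI M2-A9. Values come from two independent determinations.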

Escherichia coli [7] = test: Antibacterial activity against 5 x 10^5 CFU/ml Escherichia coli ATCC […] by Etest method by Etest in presence of 1 ug/ml NAB7061; assay type: functional
Pseudomonas aeruginosa = test: Antibacterial activity against Pseudomonas aeruginosa ATCC 27853by Etest method in presence of 1 ug/ml NAB739; assay type: functional
How it was run: (§1)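 MICs of the antibiotic taken from E-strips on Mueller-Hinton agar, run both with and without peptide. […] Inoculum was prepared per the strip manufacturer, matching CLSI M2-A9.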

Klebsiella pneumoniae [8] = test: Antibacterial activity against Klebsiella pneumoniae ATCC 13883 by Etest method; assay type: functional; how it was run: as §1
Klebsiella pneumoniae [9] = test: Antibacterial activity against Klebsiella pneumoniae ATCC 13883 by Etest method in presence of 2 ug/ml NAB7061; assay type: functional; how it was run: as §1
Enterobacter cloacae = test: Antibacterial activity against Enterobacter cloacae ATCC 23355 […] by Etest method in presence of 4 ug/ml NAB7064; assay type: functional
Klebsiella oxytoca = test: Antibacterial activity against Klebsiella oxytoca ATCC 13182 by Etest method in presence of 4 ug/ml NAB7065; assay type: functional
Citrobacter freundii = test: Antibacterial activity against Citrobacter freundii ATCC 8090 by Etest method in presence of 4 ug/ml NAB7069; assay type: functional
Acinetobacter baumannii [10] = test: Antibacterial activity against Acinetobacter baumannii ATCC 19606 by Etest method in presence of 4 ug/ml NAB7070; assay type: functional
Escherichia coli [11] = test: microbe, parasite or virus in culture; details: ATCC 25992

**Q.** With CO[C@H]1/C=C/O[C@@]2(C)Oc3c(C)c(O)c4c(O)c(c(/C=N/N5CCN(C)CC5)c(O)c4c3C2=O)NC(=O)/C(C)=C\C=C\[C@H](C)[C@H](O)[C@@H](C)[C@@H](O)[C@@H](C)[C@H](OC(C)=O)[C@@H]1C [RIFAMPIN] as the compound, how does the MIC (Escherichia coli [1]) read?
**A.** Its MIC is 12 µg/mL.

**Q.** What about the “fractional inhibitory concentration index (FICI)” value (Escherichia coli [2]) of the same compound?
**A.** Its value is “<=0.128”.

**Q.** What about the MIC (Acinetobacter baumannii [3]) of the same compound?
**A.** The MIC was 0.016 µg/mL.

**Q.** And the “fractional inhibitory concentration index (FICI)” value (Acinetobacter baumannii [4])?
**A.** The value was 0.126.

**Q.** What about the MIC (Acinetobacter baumannii [5]) of the same compound?
**A.** The MIC was 0.047 µg/mL.

**Q.** And the MIC (Escherichia coli [6])?
**A.** Its MIC is 0.016 µg/mL.

**Q.** What about the MIC (Escherichia coli [7]) of the same compound?
**A.** The MIC was 0.19 µg/mL.

**Q.** What about the MIC (Pseudomonas aeruginosa) of the same compound?
**A.** The MIC was 16 µg/mL.

**Q.** What about the MIC (Klebsiella pneumoniae [8]) of the same compound?
**A.** The MIC was over 16 µg/mL.

**Q.** What about the MIC (Klebsiella pneumoniae [9]) of the same compound?
**A.** The MIC was 0.25 µg/mL.

**Q.** And the MIC (Enterobacter cloacae)?
**A.** Its MIC is 8 ng/mL.

**Q.** And the MIC (Klebsiella oxytoca)?
**A.** Its MIC is 0.032 µg/mL.

**Q.** What about the MIC (Citrobacter freundii) of the same compound?
**A.** Its MIC is 0.023 µg/mL.

**Q.** And the MIC (Acinetobacter baumannii [10])?
**A.** The MIC was 0.094 µg/mL.

**Q.** And the MIC (Escherichia coli [11])?
**A.** Its MIC is 8 µg/mL (≈ 9.72 µM).
